Data set [1] has as its system A-431. Description: Induction of apoptosis in human A431 cells assessed as DNA fragmentation at 2 uM after 24 hrs by ELISA analysis. It counts as functional. The gist of the method: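 A431 cells seeded at 5x10³ cells/well, then exposed to compound for 24 h at 37°C, 5% CO₂. Nucleosomal DNA fragmentation in lysate supernatants quantified by sandwich ELISA with anti-histone-biotin and anti-DNA-peroxidase antibodies and ABTS substrate (20 min), read at 405 nm. Expressed as fold increase, treated over untreated absorbance.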

In data set [2] the test system is A-431. Nature of the data set: Antiproliferative activity against human A431 cells assessed as cell growth inhibition after 72 hrs by MTT assay. The format is functional, cell-based. Conditions: A-431, 72 h. In a few lines: (§1)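 A431 or HaCaT cells seeded at 1x10⁴ cells/well, incubated 24 h, then exposed to 0.03-30 µM for 72 h at 37°C, 5% CO₂. MTT (5 mg/ml in PBS) for 4 h after a PBS wash, formazan dissolved in isopropanol, read at 405 nm. Viability expressed as % of untreated cells; IC₅₀ taken from at least three independent dose-response curves.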

Another data set relates to HaCaT. Nature of the data set: Antiproliferative activity against human HaCaT cells assessed as cell growth inhibition after 72 hrs by MTT assay. The format is functional, cell-based. In a few lines:
as §1
Background: Tetrazolium dyes change colour on reduction, which living cells bring about.

Data set [3] deals with T1, Epidermal growth factor receptor (Homo sapiens, UniProt P00533). Nature of the data set: Inhibition of EGFR-TK in human A431 cell lysate assessed as reduction in EGF stimulated kinase activity at 20 uM after 60 mins using biotinylated peptide substrate by ELISA. The format is cell-free. As to conditions: A-431. The gist of the method:
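A431 cells seeded at 4x10⁶ per 100-mm dish and stimulated with EGF (100 nM) for 60 min with or without compound. Tyrosine kinase activity in lysates measured by direct colorimetric ELISA using a biotinylated peptide substrate and an anti-phosphotyrosine-HRP antibody.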
A general note: ELISA stands for enzyme-linked immunosorbent assay.

A short description of data set [4]: Antiproliferative activity against human HGF assessed as cell growth inhibition at 30 uM after 72 hrs by MTT assay. Conditions: HGF cells, read-out: GI. In a few lines:
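Gingival fibroblasts were grown from healthy-donor biopsies of permanent molars in DMEM/F12 with 10% FCS, then seeded at 1x10⁴ cells/well. After 24 h, cells were treated for 72 h at 37°C, 5% CO₂. Read-out was MTT with isopropanol solubilization at 405 nm, expressed as % of untreated cells.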

Data set [5] deals with T1, Epidermal growth factor receptor. Nature of the data set: Inhibition of EGFR-TK in human A431 cell lysate assessed as reduction in EGF stimulated kinase activity after 60 mins using biotinylated peptide substrate by ELISA. It counts as cell-based, A-431.
The nature of data set [6]: Chemical stability of the compound in phosphate buffer assessed as degradation at 2 uM at pH 7.2 after 0.5 to 24 hrs by HPLC analysis. The format is physicochemical. As to conditions: pH 7.2, 2 µM. The gist of the method:
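Test solutions (2 µM) made from a 1 mg/mL DMSO stock diluted into pH 7.2 phosphate buffer and held at 37°C. Aliquots analysed by HPLC with diode-array detection on a phenyl-hexyl column at 0, 0.5, 2, 4 and 24 h.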

Data set [7] relates to A-431. Nature of the data set: Effect on total Akt levels in human A431 cells after 2 hrs by ELISA analysis. The format is cell-based. As to conditions: a-431, 2 h.
The target in data set [8] is T1, Epidermal growth factor receptor. Conditions: A-431, 10 uM.
The target is the same in data set [9]. As to conditions: A-431, 2 uM.

Calls of active or inactive are those of the source. No cut-off for these calls is given here.

T1 sequence (P00533 whole entry): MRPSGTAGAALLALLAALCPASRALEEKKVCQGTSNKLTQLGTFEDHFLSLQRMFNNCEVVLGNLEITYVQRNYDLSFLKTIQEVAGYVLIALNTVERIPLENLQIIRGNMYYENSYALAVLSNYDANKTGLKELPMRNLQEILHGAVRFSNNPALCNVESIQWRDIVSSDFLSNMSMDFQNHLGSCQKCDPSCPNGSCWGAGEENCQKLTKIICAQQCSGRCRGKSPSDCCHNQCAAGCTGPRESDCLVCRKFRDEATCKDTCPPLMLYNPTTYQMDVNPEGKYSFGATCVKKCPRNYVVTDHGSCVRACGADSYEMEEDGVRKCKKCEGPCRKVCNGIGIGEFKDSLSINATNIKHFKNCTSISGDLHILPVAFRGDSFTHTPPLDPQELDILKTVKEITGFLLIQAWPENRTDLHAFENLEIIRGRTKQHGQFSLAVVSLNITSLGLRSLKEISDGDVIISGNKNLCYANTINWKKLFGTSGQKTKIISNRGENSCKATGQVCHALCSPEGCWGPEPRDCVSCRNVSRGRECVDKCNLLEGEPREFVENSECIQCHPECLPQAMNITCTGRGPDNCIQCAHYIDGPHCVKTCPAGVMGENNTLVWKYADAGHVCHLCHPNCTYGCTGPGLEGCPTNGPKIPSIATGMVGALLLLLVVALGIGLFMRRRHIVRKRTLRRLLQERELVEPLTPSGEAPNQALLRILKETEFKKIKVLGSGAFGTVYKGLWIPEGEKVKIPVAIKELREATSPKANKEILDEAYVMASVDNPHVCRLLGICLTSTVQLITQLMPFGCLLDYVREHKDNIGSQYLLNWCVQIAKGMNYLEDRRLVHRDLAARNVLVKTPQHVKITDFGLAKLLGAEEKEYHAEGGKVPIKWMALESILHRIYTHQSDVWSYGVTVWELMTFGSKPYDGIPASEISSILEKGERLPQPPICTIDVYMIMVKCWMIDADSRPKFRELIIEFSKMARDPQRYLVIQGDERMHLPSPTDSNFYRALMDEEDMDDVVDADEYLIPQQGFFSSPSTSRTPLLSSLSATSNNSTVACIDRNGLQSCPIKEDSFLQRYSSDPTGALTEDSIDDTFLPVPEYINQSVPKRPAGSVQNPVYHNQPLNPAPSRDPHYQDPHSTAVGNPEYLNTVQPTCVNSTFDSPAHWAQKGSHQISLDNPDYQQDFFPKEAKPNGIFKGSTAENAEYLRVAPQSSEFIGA

For `CC[C@@]1(O)C(=O)OCc2c1cc1n(c2=O)Cc2cc3ccccc3nc2-1` [CAMPTOTHECIN], in the data set on A-431 [1], the Activity turned out to be 65%.

`O=C(CCCCCCN=C=S)Nc1ccc2ncnc(Nc3cccc(Br)c3)c2c1`: the IC50 came to 16.1 µM in the data set with A-431 [2] and 17.3 µM with HaCaT. In addition, in data set [3], the inhibition is below 50%.

As for `Nc1ccc2ncnc(Nc3cccc(Br)c3)c2c1`, the IC50 stood at 11.1 µM with A-431 [2] and 14.3 µM in the data set with HaCaT. Also, in [4], the inhibition at 72 h, 30 µM is below 50%.

As for `O=C(CCN=C=S)Nc1ccc2ncnc(Nc3cccc(Br)c3)c2c1`, the IC50 turned out to be 17.1 µM in the data set on A-431 [2] and 18.9 µM with HaCaT. Moreover, the inhibition in data set [3] was below 50%.

For `S=C=Nc1ccc2ncnc(Nc3cccc(Br)c3)c2c1`, the results for the IC50 (in the data set with A-431 [2]; with HaCaT; in data set [5]) were 2.04 µM, 2.62 µM and 0.88 µM, respectively. The inhibition at 72 h, 30 µM in data set [4] was below 50%. The Stability entry in [6] is given as “Stable”. Further, the Activity entry is “Non-toxic” in the data set with A-431 [7] and 40% in the data set with A-431 [1]. The same compound showed an inhibition in data set [8] of 89%. Further, the inhibition result in [9] was “Active”.

As for `C[S+]([O-])CCCCN=C=S` (centres undefined) [SULFORAPHANE], the figures for the IC50 (in the data set with A-431 [2]; in data set [5]) were 15.8 µM and 9 µM, respectively.

With `O=C(CCCN=C=S)Nc1ccc2ncnc(Nc3cccc(Br)c3)c2c1`, the IC50 in the data set on A-431 [2] stood at 17.1 µM; in the data set on HaCaT it was 16.3 µM. Moreover, the inhibition at 72 h, 30 µM in data set [4] was below 50%. Besides, the inhibition in [3] is below 50%.

Turning to `O=C(CCCCN=C=S)Nc1ccc2ncnc(Nc3cccc(Br)c3)c2c1`, the IC50 was found to be 16.3 µM in the data set with A-431 [2] and 18.2 µM in the data set with HaCaT. Besides, the inhibition in data set [3] was below 50%.

Turning to `O=C(CCCCCN=C=S)Nc1ccc2ncnc(Nc3cccc(Br)c3)c2c1`, the IC50 in the data set on A-431 [2] amounted to 14.4 µM; in the data set on HaCaT, 16.5 µM. For the same compound, the inhibition at 72 h, 30 µM in data set [4] is below 50%. Also, the inhibition in data set [3] was below 50%. Also, the Stability entry in data set [6] was “Stable”.

With `C=CC(=O)Nc1ccc2ncnc(Nc3cccc(Br)c3)c2c1`, in the data set on A-431 [1], the Activity is 48%.

For orientation: IC50 means the concentration at which inhibition is half-maximal.

The values are drawn from ChEMBL document CHEMBL3808338, “Combined inhibition of the EGFR/AKT pathways by a novel conjugate of quinazoline with isothiocyanate” (Eur J Med Chem, 2016).
